This note sets out measurements from ChEMBL document CHEMBL3132813, “Exploring novel strategies for AIDS protozoal pathogens: α-helix mimetics targeting a key allosteric protein-protein interaction in C. hominis TS-DHFR” (Medchemcomm, 2013).

A short description of experiment [1]: Inhibition of DHFR activity of Cryptosporidium hominis thymidylate synthase-dihydrofolate reductase beta face mutant by steady state kinetic assay. An outline of the steps: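 Recombinant bifunctional TS–DHFR, Beta Face crossover-helix mutant, expressed in E. coli BL21. DHFR reaction was followed spectroscopically at 340 nm under steady-state conditions. Helix mimetic was added from a DMSO stock and preincubated with enzyme and substrates for 30 minutes before the reaction was started. Rates were normalized to a matched DMSO blank and fit as dose–response to give the IC50, reported as mean ± SD.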

For the next experiment, the target named is T1, Dihydrofolate reductase (Homo sapiens, UniProt P00374).
T1 sequence (P00374 whole entry): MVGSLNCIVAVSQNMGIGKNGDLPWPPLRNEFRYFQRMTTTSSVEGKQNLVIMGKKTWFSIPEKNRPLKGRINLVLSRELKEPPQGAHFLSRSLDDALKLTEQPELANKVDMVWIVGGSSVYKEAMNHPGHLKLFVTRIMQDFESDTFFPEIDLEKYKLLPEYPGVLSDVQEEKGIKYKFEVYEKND
In words: Inhibition of human DHFR. The gist of the method:
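Steady-state spectrophotometric assay at 340 nm, run separately for DHFR and TS reactions. Compound preincubated 30 min with enzyme and substrates before starting the reaction. Identical enzyme and ligand concentrations for all targets. DMSO-matched blank; rates normalized to it. IC50 as mean ± standard deviation.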

The next experiment relates to Cryptosporidium hominis. Description: Inhibition of DHFR activity of Cryptosporidium hominis thymidylate synthase-dihydrofolate reductase beta face mutant by steady state kinetic assay relative wild type TS-DHFR. The gist of the method:
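Bifunctional TS–DHFR enzymes (wild type and crossover-helix mutants) were over-expressed in E. coli BL21 and purified. DHFR activity was followed at 340 nm by steady-state spectroscopy. Enzyme and substrates were preincubated with mimetic for 30 min before starting the reaction. Rates were normalized to a matched DMSO blank. Enzyme and ligand concentrations were the same for each target, and IC50 was given as mean ± SD.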

Structures are written as SMILES. pIC50: −log10 of the molar value.

One may read the pIC50 as the negative decadic logarithm of the IC50, by convention in mol/L. Read a low pIC50 as a high IC50.

On to `CC(C)CN(C(=O)Nc1ccc(CCC(=O)O)cc1Cc1ccccc1)C(=O)c1ccc(OCC(=O)O)c(Cc2ccccc2)c1`, for which the negative logarithm of the IC50 (pIC50) in experiment [1] was 4.74; against Dihydrofolate reductase it was less than 3.00. In addition, the Ratio IC50 in the experiment on Cryptosporidium hominis came out at 10.
